Results as given in the EternaBench riboswitch data.

Tested on: MS2 coat protein
Test: apparent Kd, MS2 coat protein; higher = weaker binding; RNA-MaP array; theophylline 2 mM where present
Method in brief: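 The titrant was SNAP-549-labelled MS2 coat protein, run from 0.7 or 1.5 nM in doubling steps to 3 µM. It was applied to designs transcribed by stalled E. coli RNA polymerase on Illumina sequencing-chip clusters, without ligand first and then with constant ligand, in 100 mM Tris-HCl pH 7.5, 80 mM KCl, 4 mM MgCl2, BSA, DTT, yeast tRNA and Tween-20. The apparent Kd is the median of filtered per-cluster binding-curve fits, with green signal normalised to red-channel RNA signal and control-cluster median Fmax.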

[1] = designed as: OFF switch for theophylline, no ligand
[2] = ligand present: theophylline, designed as: OFF switch for theophylline
[3] = designed as: ON switch for theophylline, no ligand
[4] = ligand present: theophylline, designed as: ON switch for theophylline

Sequence	apparent Kd [1]	apparent Kd [2]	apparent Kd [3]	apparent Kd [4]
AAACGUUGCUGCGAUACCAGACAUGAGGAUCACCCAUGUACCAAGGUACGAAUAUAACAUGUCCCUUGGCAGCGCAGCAACGAAA	12.6 nM	279 nM		
AAAUAAAUAACUGAUACCAGUCGGACAACAUGAGGAUCACCCAUGUUCACCCAUGUUGAGGACCCUUGGCAGCAGAAAUAUAAAA	92.3 nM	185 nM		
AAUAACAUGAGGAUCACCCAUGUAAAAGAUACCAGAUGCAUGAUGAUCCCUUGGCAGCUUAAAACGCGAUUGGAAACAAUCGCGA			31.2 nM	126 nM
AAUCUGUCGGGUGAUACCAGCCUCGGCGCAUCUCACGCUGAACAUGAGGAUCACCCAUGUGGCCCUUGGCAGCACAUGACAAAUC			572 nM	55.1 nM
ACACGAGGAUCACCCGUGUCAUGUGGUGAUACCAGUUUACAUGAGAACCCUUGGCAGCAUAACAACAUGAGGAUCACCCAUGUCA			32.3 nM	41.7 nM
ACAUGAGGAUCACCCAUGUCACGGCACGAUACCAGCUGAUCCGGUGGCCCUUGGCAGCGUGACGUUUGGUCCCGCGGAUGACACG			134 nM	43 nM
ACAUGAGGAUCACCCAUGUGCCGUCUUGAUACCAGACGCGAAGUAGUCCCUUGGCAGCAAAUACGUGAGGGUCGCGCAUGUGUAA	24.1 nM	34.7 nM		
ACAUGAGGAUCACCCAUGUUCCUCAUUGAUACCAGUGAAUUUAGACGCCCUUGGCAGCGAGUUUUUUUAUAAGAUUUUUUUUUUU	626 nM	1320 nM		
ACAUGAGGAUCACCCAUGUUCCUCGCCGAUACCAGUGAAGAAGUACGCCCUUGGCAGCGGAAAGAGUAUUUUGGAGAUGAGGUAC	80 nM	88.8 nM		
ACCUCACUCUCUGAUACCAGCUAAUAACAUGAGGAUCACCCAUGUCAGACUUGUAUUGAUAGCCCUUGGCAGCAGAGGUAACUGC	9.39 nM	11.3 nM		
ACGACAUGAGGAUCACCCAUGUAAGGUGAUACCAGACGAAGUAAUGUCCCUUGGCAGCACACGCAUAGUUGCGAUUAUUGUACGA			533 nM	137 nM
ACGAUGCGACAUGAGGAUCACCCAUGUGAUACCAGCCUGGAAACAGGCCCUUGGCAGCACAAAUACUCCAGAAACGCAUCGAAUA	267 nM	439 nM		
AGAAUAACACAUGAGGAUCACCCAUGUGAUACCAGCUAGGAAACUAGCCCUUGGCAGCACAUAAGGUGAUCCAGCUGCCAAGAAU	137 nM	74.9 nM		
AGACAUGUAAGAUAAAUGACUUAUACAGAUACCAGACUAGUCAAUGUCCCUUGGCAGCUGCAUAACAUGAGGAUCACCCAUGUAA	26.7 nM	32.7 nM		
AGAUUAAAGAGUGAUACCAGACUACAUGAGGAUCACCCAUGUUACAUUUGAGUAGCUUUAGUCCCUUGGCAGCACUUUAUGUACA	45.5 nM	17.6 nM		
AGCGACAUGCGUGAUACCAGCUACAUGAGGAUCACCCAUGUACGUAGGAAACUACUGUGUAGCCCUUGGCAGCAUAGUGCAUGUC	12.6 nM	57.1 nM		
AUAAAUAUAACCGAUACCAGCCUUAUACAUGAGGAUCACCCAUGUUAUGCUUCCUUUUUUGGCCCUUGGCAGCGGAAAUGGGUAA			81.7 nM	36.2 nM
AUAACUGUCAAGGAAGGUGAUCCAGCAGAUACCAGCUAGGAAACUAGCCCUUGGCAGCUGCAACAUGAGGAUCACCCAUGUAAUA	76.8 nM	121 nM		
AUAAGUAAUGUUUCGUGUAUUAUUACAGAUACCAGACUAUCCUAUGUCCCUUGGCAGCUGGAUUACAUGAGGAUCACCCAUGUUG	16.4 nM	24.9 nM		
AUCAGUAGAACUGAUACCAGUCAAAGGCUUUGACCUCAUAACAUGAGGAUCACCCAUGUUGACCCUUGGCAGCAGUAGGCAAGGG	21.4 nM	35.1 nM		
AUCGCACCUGGUGAUACCAGCGUUUGCUCGCGACAUGAGGAUCACCCAUGUGGCCAGUGAUGCCCUUGGCAGCAUGGUCGGUGCA			317 nM	45.4 nM
AUCGUACCUGAGGAUACCAGCAUGUGAUCAUAACAUGAGGAUCACCCAUGUAAUCAGUGAUGCCCUUGGCAGCUUGAUCGGUACA			80.1 nM	24.9 nM
AUCGUACCUGAUGAUACCAGCAUGUGAUCGUAACAUGAGGAUCACCCAUGUGAUCAGUGAUGCCCUUGGCAGCAUGAUCGGUACA			35.4 nM	14.7 nM
AUGUCGUUGAAUACAGCGGCAUGGAGUGAUACCAGAAUGAUCAAAUUCCCUUGGCAGCAUGACAUGAGGAUCACCCAUGUUCGAU			111 nM	104 nM
AUUAUCAUGGUCAUAUAUAUAUCGUCAGAUACCAGACUAGAUAUAGUCCCUUGGCAGCUGUUACAUGAGGAUCACCCAUGUUAUA	138 nM	47.8 nM		
CAUACUUUAGUAUGACGUGUGGGCAGUGAUACCAGAUACGAAAGUAUCCCUUGGCAGCACAACAUGAGGAUCACCCAUGUAAUUA			20.5 nM	31.3 nM
CAUUAAGUAACUGAUACCAGUGUACUGACAUGAGGAUCACCCAUGUUGGGUUUUGUUGUACACCCUUGGCAGCAGAAUCUUAAUG	68.7 nM	95.5 nM		

Sequence	apparent Kd [1]	apparent Kd [2]	apparent Kd [3]	apparent Kd [4]
CCUGCGUUUCUUUUCUUUCGCAGGAAUGAUACCAGUAGGGAAACCUACCCUUGGCAGCAUGGGACAUGAGGAUCACCCAUGUUUU			166 nM	33.4 nM
CGAUCUUUCGAAAGAAGGAUCGAGUCUGAUACCAGAGACGAAAGUCUCCCUUGGCAGCAGUGCCAACAUGAGGAUCACCCAUGUU			15.8 nM	15.5 nM
CGGUACAUGAGGAUCACCCAUGUGUCGGAUACCAGAGAGCCGUCUCUCCCUUGGCAGCUGGUUUUACAUGAGGAUCACCCAUGUG	13.6 nM	20.1 nM		
CGUGUCGUAACUGAUACCAGUGUACUGACAUGAGGAUCACCCAUGUUGGGUUUUGUUGUACACCCUUGGCAGCAGAAUCGAUACG	76.9 nM	119 nM		
CUAUAAGUAACUGAUACCAGUGUACUGACAUGAGGAUCACCCAUGUUGGGUUUUGUUGUACACCCUUGGCAGCAGAAUCUUGUAG	62.1 nM	85 nM		
CUCGGUUGAUCCUAGCUGCCGAGAGGUGAUACCAGCAUCGAAAGAUGCCCUUGGCAGCACCAACAUGAGGAUCACCCAUGUAAUA			55.1 nM	483 nM
CUCUGAGUGAGUAAUCACUCAGAGGCGGAUACCAGCGAGGUCCAUCGCCCUUGGCAGCCGAACAUGAGGAUCACCCAUGUCGGUA			10.7 nM	14.6 nM
CUGCCAUGCAGAGAUACCAGUGCGCUCAGCACAUGAGGAUCACCCAUGUCGGCUGCCGAUCACCCUUGGCAGCUCUGCAUGGCAG			11.4 nM	9.11 nM
GAGCUGAUGUAGAGAAUAAAUAUAAGAGAUACCAGUACAGAAAUGUACCCUUGGCAGCUCAACUUUACAUGAGGAUCACCCAUGU	13.9 nM	18.8 nM		
GAGCUGAUGUAGGCCGGAUAUCCGGGAGAUACCAGUACAGAAAUGUACCCUUGGCAGCUCUUUCCUACAUGAGGAUCACCCAUGU	16.6 nM	96 nM		
GAGGUCCUGAGAGAUACCAGUGAGGCCACAUGAGGAUCACCCAUGUCCCUCACUCCGGCCCACCCUUGGCAGCUCGGAAGGUAAA	18.1 nM	119 nM		
GAUGAACUAUUUGAUACCAGACAACAUGAGGAUCACCCAUGUGCGCGUCGUCCUCUGCCUGUCCCUUGGCAGCGGAUAGUUUAUC	59.5 nM	89.9 nM		
GAUGAACUAUUUGAUACCAGACUACAUGAGGAUCACCCAUGUGUGUUAAUUUUUCAGUCAGUCCCUUGGCAGCAAAUAGUUUAUC	61.2 nM	146 nM		
GAUGAUAUUGCAGAUACCAGACACAUGAGGAUCACCCAUGUCUCUGAGAUGAAGGAUCGUGUCCCUUGGCAGCUGCGAUAUCAUC	32.7 nM	338 nM		
GCACCAGGUACGGAUACCAGCUGCCAGAGAUACAUGAGGAUCACCCAUGUGACCUGAUUUAGCCCUUGGCAGCUGUACCUGGUGC			466 nM	35.7 nM
GCAUGUGGAGUCUUACUAGAGAGGACAGAUACCAGUAAGAUGUGAUACCCUUGGCAGCUGCGAUUUACAUGAGGAUCACCCAUGU	21.5 nM	24.2 nM		
GCCAGACAUGAGGAUCACCCAUGUAGCGAUACCAGCUCUGUUGUGAGCCCUUGGCAGCGCACUGGCAUCGUAGGUGAUCCAAUAA			75.2 nM	187 nM
GGGUGCGGGAUAGAUACCAGUGCCUUAAAAUAGGCACAUGAGGAUCACCCAUGUACCGGGCGCCCUUGGCAGCUAGUACCAUCCA			127 nM	181 nM
GGUGAUCCGUGCUGCCGGAUCAUCGGUGAUACCAGCAUCGAAAGAUGCCCUUGGCAGCACCAACAUGAGGAUCACCCAUGUAAUA			206 nM	73.4 nM
GGUGGCGUGACGGAUACCAGCCACCGCCGCAAGGCCACAUGAGGAUCACCCAUGUUGGGUGGCCCUUGGCAGCUGUCGUGCGGCG			157 nM	281 nM
GGUGGGACUUGUGAUACCAGCCCAGUUCUAAUCGAACUGCACAUGAGGAUCACCCAUGUCGGCCCUUGGCAGCAUGAGUAUUUAU			322 nM	19.3 nM
GGUUUCGCGGGCGAUACCAGCUUGAUCGUACUGGCCUGGUACAUGAGGAUCACCCAUGUAAGCCCUUGGCAGCGCGCGCGAGACC	11.3 nM	24.7 nM		
GUAUGGAAACAUACUUGGGUAUCAUGAGAUACCAGUACAGAAAUGUACCCUUGGCAGCUCAAGCAUACAUGAGGAUCACCCAUGU	18 nM	27.1 nM		
UAGGUGAUCUUCAACGGAAAACGUUGUGAUACCAGCCAACAAUACGGCCCUUGGCAGCACAUGAGGAUCACCCAUGUGUACACCG	29.4 nM	193 nM		
UAUAUAUAUAUUGAUACCAGCAGAGAAAACAUAUAUCCUAACAUGAGGAUCACCCAUGUAUGCCCUUGGCAGCGAUAUAUAUAUA	26 nM	32.3 nM		
UCGUGGUCCGCAAGGACCGGGAGUUGCGAUACCAGCACGGUAACGUGCCCUUGGCAGCGCACAUGAGGAUCACCCAUGUGGUGUU	229 nM	514 nM		
